ChEMBL document CHEMBL1154674, “Synthesis and evaluation of three 18F-labeled aminophenylbenzothiazoles as amyloid imaging agents” (J Med Chem, 2009)

Target: Amyloid-beta precursor protein (Homo sapiens, UniProt P05067)
Test: Displacement of [125I]IMPY from beta-amyloid plaques in Alzheimer's disease patient brain homogenate
Assay type: tissue-based
Procedure, shortened: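 Test compound was added at 10^-5–10^-10 M, serially diluted in PBS containing 0.1% BSA. Nonspecific binding was defined with 600 nM unlabeled IMPY. Incubation was 37 °C for 2 h, followed by GF/B vacuum filtration, PBS washes and γ counting. Ki came from nonlinear regression.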

Sequence of Amyloid-beta precursor protein (P05067 whole entry): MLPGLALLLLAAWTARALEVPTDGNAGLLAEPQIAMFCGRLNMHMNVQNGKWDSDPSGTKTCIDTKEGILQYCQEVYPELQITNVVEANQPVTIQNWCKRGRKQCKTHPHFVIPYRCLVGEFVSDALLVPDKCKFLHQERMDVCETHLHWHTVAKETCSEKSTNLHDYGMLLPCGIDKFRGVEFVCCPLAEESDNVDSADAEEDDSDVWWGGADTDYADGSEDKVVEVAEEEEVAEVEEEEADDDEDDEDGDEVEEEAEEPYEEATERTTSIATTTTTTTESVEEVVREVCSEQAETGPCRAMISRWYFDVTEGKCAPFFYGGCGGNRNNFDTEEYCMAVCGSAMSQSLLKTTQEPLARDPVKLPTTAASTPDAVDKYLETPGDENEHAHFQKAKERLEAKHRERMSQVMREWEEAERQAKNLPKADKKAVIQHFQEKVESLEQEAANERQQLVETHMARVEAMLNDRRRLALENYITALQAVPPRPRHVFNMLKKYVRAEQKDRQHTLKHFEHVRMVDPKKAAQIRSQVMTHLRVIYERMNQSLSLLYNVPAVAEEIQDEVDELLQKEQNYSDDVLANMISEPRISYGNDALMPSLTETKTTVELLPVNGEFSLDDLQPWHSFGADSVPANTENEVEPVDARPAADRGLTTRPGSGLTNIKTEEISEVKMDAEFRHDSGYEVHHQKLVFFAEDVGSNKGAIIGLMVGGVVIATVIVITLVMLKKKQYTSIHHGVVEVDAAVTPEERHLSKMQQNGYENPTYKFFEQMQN

| Compound | Ki [nM] |
| --- | --- |
| Nc1ccc2nc(-c3ccc(F)cc3)sc2c1 | 10 |
| CNc1ccc2nc(-c3ccc(F)cc3)sc2c1 | 4.1 |
